In test [1] the target is T1, Adenosine receptor A1 (Bos taurus) (UniProt P28190).
T1 sequence (whole entry): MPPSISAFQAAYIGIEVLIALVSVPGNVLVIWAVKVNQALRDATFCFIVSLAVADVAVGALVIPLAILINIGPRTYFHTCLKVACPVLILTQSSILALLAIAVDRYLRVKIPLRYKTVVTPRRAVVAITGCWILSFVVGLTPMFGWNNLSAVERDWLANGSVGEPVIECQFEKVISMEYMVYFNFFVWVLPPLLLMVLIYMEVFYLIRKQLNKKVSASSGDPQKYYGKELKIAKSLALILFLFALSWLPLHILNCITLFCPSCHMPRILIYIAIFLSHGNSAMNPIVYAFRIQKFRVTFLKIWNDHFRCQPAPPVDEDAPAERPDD
The test can be described thus: Binding affinity towards Adenosine A1 receptor of bovine brain membrane using [3H]-CHA at 20 uM. In a few lines:
(§1)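 Compounds dissolved in DMSO (2% in buffer), with blank runs for solvent effect. Membrane protein measured after solubilization in 0.75 N NaOH against a BSA standard.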

The target of test [2] is T2, Adenosine receptor A3 (Homo sapiens, UniProt P0DMS8).
T2 sequence (P0DMS8 whole entry): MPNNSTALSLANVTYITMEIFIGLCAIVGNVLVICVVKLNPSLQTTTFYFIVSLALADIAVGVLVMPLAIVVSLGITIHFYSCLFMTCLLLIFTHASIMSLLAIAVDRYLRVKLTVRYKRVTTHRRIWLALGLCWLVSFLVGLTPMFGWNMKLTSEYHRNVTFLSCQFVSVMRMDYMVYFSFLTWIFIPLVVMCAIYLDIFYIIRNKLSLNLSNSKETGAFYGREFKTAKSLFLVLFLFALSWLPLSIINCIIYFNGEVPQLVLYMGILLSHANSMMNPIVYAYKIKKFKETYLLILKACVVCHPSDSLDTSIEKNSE
The test can be described thus: Binding affinity towards human adenosine A3 receptor expressed in HEK293 cells in presence of [125I]-AB-MECA at a concentration of 1 uM. The test is classed as cell-based.

Test [3] deals with T3, Adenosine receptor A1 (Bos taurus, UniProt P28190).
T3 sequence (P28190 whole entry): T1 sequence (whole entry)
The experiment in a line: Binding affinity towards adenosine A1 receptor of bovine brain membrane in presence of [3H]CHA at a concentration of 20 uM. In a few lines:
as §1

Test [4] concerns Adenosine receptor A2a (Bos taurus). The experiment in a line: Binding affinity towards adenosine A2A receptor of bovine striatal membrane in presence of [3H]-CGS- at a concentration of 20 uM.
Test [5] deals with Adenosine receptor A2a (Bos taurus). The experiment in a line: Binding affinity towards Adenosine A2A receptor of bovine striatal membrane using [3H]-CGS- at 20 uM.
Test [6] deals with T4, Adenosine receptor A3 (Homo sapiens) (UniProt P0DMS8).
T4 sequence (whole entry): T2 sequence (P0DMS8 whole entry)
The experiment in a line: Binding affinity towards human Adenosine A3 receptor expressed in HEK293 cells using [125I]AB-MECA at 1 uM. The test is classed as cell-based.

Test [7] deals with Adenosine receptor A2a (Bos taurus). The test can be described thus: Binding affinity towards adenosine A2A receptor of bovine striatal membrane in presence of [3H]-CGS-.
Test [8] has as its target T3, Adenosine receptor A1. The experiment in a line: Binding affinity towards adenosine A1 receptor of bovine brain membrane using [3H]-CHA at 20 uM.
Test [9] concerns the target T2, Adenosine receptor A3. The experiment in a line: Binding affinity towards human adenosine A3 receptor expressed in HEK293 cells using [125I]AB-MECA at 1 uM. The test is classed as cell-based.

`Cc1ccc(N2CN3C(=N2)C(=O)Nc2ccccc23)cc1` gave an inhibition in test [1] of 48%. For the same molecule, the Ki on Adenosine receptor A3 [2] is 197 nM.

Regarding `O=C(Cc1ccccc1)Nc1nc2ccccc2n2c(=O)n(-c3ccccc3)nc12`, the values for the Ki at Adenosine receptor A1 [3] and on Adenosine receptor A3 [2] were 6.3 nM and 3.75 nM, respectively. The inhibition in test [4] was found to be 62%.

Consider `O=c1n(-c2cccc(F)c2)nc2c(NC3CCCCC3)nc3ccccc3n12`, for which the Ki at Adenosine receptor A1 [3] stood at 4.9 nM; at Adenosine receptor A3 [2], 44.2 nM; in test [5], 66 nM.

`CC(=O)Nc1nc2ccccc2n2c(=O)n(-c3ccccc3)nc12`: the Ki was 4.3 nM on Adenosine receptor A1 [3] and 2 nM at Adenosine receptor A3 [2].

Regarding `CCC(=O)Nc1nc2ccccc2n2c(=O)n(-c3ccccc3)nc12`, the Ki at Adenosine receptor A1 [3] was 9.3 nM; at Adenosine receptor A3 [2], 15.8 nM.

Take `O=c1n(-c2ccccc2)nc2c(NC3CCCCC3)nc3ccccc3n12`: the Ki is 1.43 nM on Adenosine receptor A1 [3] and 506 nM on Adenosine receptor A3 [2].

On to `Nc1nc2c(NCc3ccccc3)cccc2n2c(=O)n(-c3ccccc3)nc12`, for which the figures for the Ki (at Adenosine receptor A1 [3]; in test [5]) were 730 nM and 6.5 nM, respectively. Also, the inhibition in test [6] amounted to 30%.

Turning to `Cc1cccc(-n2nc3c(N)nc4ccccc4n3c2=O)c1`, the Ki on Adenosine receptor A1 [3] amounted to 20 nM; on Adenosine receptor A3 [2], 28.5 nM.

Consider `O=c1n(-c2ccccc2)nc2c(NCCc3ccccc3)nc3ccccc3n12`, for which the Ki on Adenosine receptor A1 [3] was 4.8 nM; on Adenosine receptor A3 [2] it was 201 nM. Further, in test [4], the inhibition was 59%.

On to `COc1ccc(-n2nc3c(=O)[nH]c4ccccc4n3c2=O)cc1`, for which the Ki was determined as 934 nM on Adenosine receptor A1 [3] and 16 nM at Adenosine receptor A3 [2].

On to `Cn1c(=O)c2nn(-c3ccc(Cl)cc3)c(=O)n2c2ccccc21`, for which the inhibition in test [1] came to 29%; in [4], 8%. Besides, the Ki on Adenosine receptor A3 [2] was 137 nM.

With `Cc1cccc(-n2nc3c(NC4CCCC4)nc4ccccc4n3c2=O)c1`, the Ki on Adenosine receptor A3 [2] is 27.5 nM.

On to `COc1ccc(NC(=O)Nc2nc3ccccc3n3c(=O)n(-c4ccccc4)nc23)cc1`, for which the Ki at Adenosine receptor A1 [3] amounted to 2600 nM; on Adenosine receptor A3 [2], 960 nM.

For the molecule `O=c1n(-c2cccc(F)c2)nc2c(NC3CCCC3)nc3ccccc3n12`, the Ki came out at 1.1 nM on Adenosine receptor A1 [3], 173 nM on Adenosine receptor A3 [2] and 148 nM in [7].

For `COc1ccc(-n2nc3c(N)nc4ccccc4n3c2=O)cc1`, the Ki on Adenosine receptor A1 [3] was 312 nM; on Adenosine receptor A3 [2], 45.3 nM.

Take `O=c1n(-c2ccccc2)nc2c(NCCCc3ccccc3)nc3ccccc3n12`: the figures for the Ki at Adenosine receptor A1 [3] and on Adenosine receptor A3 [2] were 17.9 nM and 40.9 nM, respectively. The inhibition in test [4] is 61%.

`Cc1cccc(-n2nc3c(=O)[nH]c4ccccc4n3c2=O)c1`: the Ki at Adenosine receptor A1 [3] was 436 nM; at Adenosine receptor A3 [2], 91 nM. Further, the inhibition in test [4] was found to be 5%.

On to `Nc1nc2ccccc2n2c(=O)n(-c3cccc(F)c3)nc12`, for which the Ki at Adenosine receptor A1 [3] was found to be 28.5 nM; at Adenosine receptor A3 [2], 157 nM.

Turning to `O=c1[nH]c2ccccc2n2c(=O)n(-c3cccc(F)c3)nc12`, the Ki at Adenosine receptor A1 [3] was found to be 200 nM; at Adenosine receptor A3 [2] it was 63 nM. The inhibition in [4] was determined as 20%.

On to `O=C(Nc1nc2ccccc2n2c(=O)n(-c3ccccc3)nc12)c1ccccc1`, for which the Ki on Adenosine receptor A1 [3] is 89.6 nM; on Adenosine receptor A3 [2] it was 1.47 nM. The inhibition in test [4] was 53%.

Regarding `CCCn1c(=O)c2nn(-c3ccccc3)c(=O)n2c2ccccc21`, the Ki on Adenosine receptor A1 [3] turned out to be 406 nM; on Adenosine receptor A3 [2], 1250 nM. The inhibition in test [4] amounted to 44%.

With `Cc1ccc(-n2nc3c(=O)n(C)c4ccccc4n3c2=O)cc1`, the inhibition turned out to be 22% in test [1] and 0% in test [4]. Also, on Adenosine receptor A3 [2], the Ki was 504 nM.

In the case of `Cn1c(=O)c2[nH]c(C3CCCC3)nc2n(C)c1=O` [8-CYCLOPENTYLTHEOPHYLLINE], the Ki at Adenosine receptor A1 [8] amounted to 0.5 nM; on Adenosine receptor A3 [9] it was 1300 nM.

For `Nc1nc2ccccc2n2c(=O)n(-c3ccccc3)nc12`, the inhibition in test [6] was 36%.

`C#CCn1c(=O)c2nn(-c3ccccc3)c(=O)n2c2ccccc21`: the Ki at Adenosine receptor A3 [2] worked out at 479 nM.

For the molecule `Cc1cccc(-n2nc3c(NC4CCCCC4)nc4ccccc4n3c2=O)c1`, the Ki at Adenosine receptor A1 [3] came out at 4.2 nM; at Adenosine receptor A3 [2] it was 548 nM. The inhibition in [4] was 41%.

Consider `O=C(Nc1ccccc1)Nc1nc2ccccc2n2c(=O)n(-c3ccccc3)nc12`, for which, on Adenosine receptor A3 [2], the Ki turned out to be 276 nM.

For the molecule `Cc1ccc(-n2nc3c(N)nc4ccccc4n3c2=O)cc1`, the Ki at Adenosine receptor A3 [2] turned out to be 48.3 nM.

`Nc1nc2ccccc2n2c(=O)n(-c3ccc(Cl)cc3)nc12`: the figures for the Ki at Adenosine receptor A1 [3] and on Adenosine receptor A3 [2] were 426 nM and 329 nM, respectively. Further, the inhibition in [4] came to 37%.

On to `O=c1n(-c2ccccc2)nc2c(NC3CCCC3)nc3ccccc3n12`, for which the results for the Ki at Adenosine receptor A1 [3] and on Adenosine receptor A3 [2] were 0.42 nM and 55.4 nM, respectively.

Consider `O=c1[nH]c2ccccc2n2c(=O)n(-c3ccccc3)nc12`, for which the Ki at Adenosine receptor A1 [3] was 515 nM; on Adenosine receptor A3 [2] it was 80 nM. Further, the inhibition in test [4] amounted to 64%.

As to `O=c1n(-c2ccccc2)nc2c(NCC(c3ccccc3)c3ccccc3)nc3ccccc3n12`, the Ki on Adenosine receptor A1 [8] worked out at 54 nM; on Adenosine receptor A3 [9] it was 1020 nM.

Turning to `O=c1n(-c2ccccc2)nc2c(NCc3ccccc3)nc3ccccc3n12`, the Ki amounted to 55 nM at Adenosine receptor A1 [3] and 1700 nM on Adenosine receptor A3 [2]. For the same molecule, the inhibition in [4] was 59%.

With `O=c1n(-c2ccc(Cl)cc2)nc2c(NC3CCCCC3)nc3ccccc3n12`, the Ki on Adenosine receptor A1 [3] was found to be 80.1 nM; on Adenosine receptor A3 [2] it was 56.1 nM. The inhibition in test [4] is 0%.

Consider `Nc1cccc2c1nc(N)c1nn(-c3ccccc3)c(=O)n12`, for which the inhibition in test [6] is 54%.

For the molecule `Cn1c(=O)c2nn(-c3ccccc3)c(=O)n2c2ccccc21`, the results for the Ki at Adenosine receptor A1 [3] and on Adenosine receptor A3 [2] were 309 nM and 36.6 nM, respectively. Besides, the inhibition in test [4] amounted to 53%.

As for `O=c1[nH]c2ccccc2n2c(=O)n(-c3ccc(Cl)cc3)nc12`, the Ki on Adenosine receptor A1 [3] came out at 1020 nM; at Adenosine receptor A3 [2], 114 nM.

On to `Cc1ccc(-n2nc3c(=O)[nH]c4ccccc4n3c2=O)cc1`, for which the Ki at Adenosine receptor A1 [3] is 155 nM; at Adenosine receptor A3 [2], 25 nM. In addition, in test [4], the inhibition stood at 0%.

A word on the inhibition: it is the share of the control response that was lost under treatment. The Ki is the dissociation constant of the complex between target and ligand, obtained from inhibition or displacement.
